An excerpt weighted towards active compounds, which were near 2.5% of everything screened.
SIRT5 inh – inhibitors of human sirtuin-5 desuccinylase; AID 652115; Q9NXA8; 1.1% of 330,000 active; inhibition, % at 15 µM; Purified SirT5, succinyl-peptide AMC, trypsin-coupled fluorescence; in the data active = inhibition above about 15%; inconclusive = no clear call, values can overlap the other calls
Target sequence (Q9NXA8 whole entry, looked up): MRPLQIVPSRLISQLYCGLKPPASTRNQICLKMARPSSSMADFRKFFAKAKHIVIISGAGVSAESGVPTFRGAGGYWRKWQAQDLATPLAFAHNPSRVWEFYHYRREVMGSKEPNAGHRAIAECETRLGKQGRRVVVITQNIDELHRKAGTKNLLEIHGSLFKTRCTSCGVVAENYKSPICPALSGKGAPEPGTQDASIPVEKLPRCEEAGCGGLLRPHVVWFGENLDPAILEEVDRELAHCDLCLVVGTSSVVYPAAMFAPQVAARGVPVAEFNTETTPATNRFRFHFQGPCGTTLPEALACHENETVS
DENV2 CPE rescue – protects cells from dengue virus 2 cytopathic effect; CPE inhibition, % at 9.99 µM; DENV2-infected cells, cytopathic effect rescue, plate reader; AID 651640; 1.7% of 350,000 active; in the data active = CPE inhibition above about 20%, passing the limit was not always enough; inconclusive = no clear call, values can overlap the other calls; tested in BHK-21 cells;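 also: 0% = median of neutral control wells and 100% = median of positive control wells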
ERAP1 inh – blocks human ERAP1 aminopeptidase activity | AID 652197 | 0.15% of 340,000 active | Q9NZ08 | inhibition, % at 10.7 µM | recombinant ERAP1, Leu-AMC fluorescence, 60 min;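 active = mean replicate inhibition of at least 30%, or all replicates individually reaching that 30% level; inactive = mean below 30% and not every replicate reaching it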;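 also: 0% = neutral control wells and 100% = L-leucinethiol positive control wells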
PglD inh – blocks C. jejuni PglD acetyltransferase activity; 0.098% of 360,000 active; inhibition, % at 12.5 µM; purified PglD enzyme, DTNB colorimetric CoA detection; in the data active = inhibition above about 16%, passing the limit was not always enough; inconclusive = no clear call, values can overlap the other calls
E-sel inducer – induces E-selectin expression in human endothelial cells. 0.37% of 260,000 active. HUVEC E-selectin immunofluorescence imaging; normalized: neutral wells 0, TNF-alpha wells 100. activation, % at 7.58 µM;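 active = mean E-selectin-positive cell signal at least 10% of the positive control, reached in at least 60% of replicates, without over 20% cell loss; inconclusive = no rule given, readout overlaps actives, possibly toxicity-flagged; inactive = the rest, including those meeting only one limit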
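System: HUVEC, human umbilical vein endothelial cells; quantity: 3,000 cells/well; buffer or medium: EGM-2 medium, gelatin-coated wells; dosing: single-point compound dose; detection: immunofluorescence imaging; evaluation: % PE-positive cells; benchmarks: TNF-alpha, DMSO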
* hit, by the source's call; ? = inconclusive; · = no result given; ! = a repeat was not active.

SMILES	SIRT5 inh	DENV2 CPE rescue	ERAP1 inh	PglD inh	E-sel inducer
CCOc1ccc(S(=O)(=O)N2CCN(C)CC2)cc1NC(=O)c1ccccc1F	-4	-3	-2	·	·
COc1ccc(S(=O)(=O)NC(N)=NCCc2ccccc2OC)cc1	0	-2	6	4	·
COc1ccc(Nc2nc(-c3sc(N)nc3C)cs2)cc1	·	·	·	1	·
CCCCOC(=O)c1sc2nc(N3CCOCC3)c3c(c2c1N)CC(C)(C)OC3	24*	-3	·	·	6
O=C(NCC[C@@H]1CC[C@@H](NS(=O)(=O)c2ccccc2F)[C@H](CO)O1)c1ccc(F)cc1	1	-2	0	2	0
Cc1c(C)c2ccc(O)c(CN3CCCC3)c2oc1=O	-117	?	51*	-2	·
Cc1cc(C(=O)CN2C(=O)C(=O)N(Cc3ccco3)C2=O)c(C)n1CCc1ccc(F)cc1	-1	-9	4	-6	90*
C[C@H](CO)N1C[C@H](C)[C@H](CN(C)C(=O)NC2CCCCC2)Oc2cc(/C=C/c3ccccc3)ccc2S1(=O)=O	25*	1	3	1	·
O=c1ccc(-c2ccccc2)n[nH]1	21*	·	0	-2	·
COc1ccc(CN(C)C[C@@H]2OCCCC[C@H](C)Oc3ccc(NC(=O)Nc4ccccc4)cc3C(=O)N([C@H](C)CO)C[C@H]2C)cc1	·	39*	·	-1	0
CN1CCN(CC(C)(C)NS(=O)(=O)c2ccc(Cl)cc2)CC1	·	·	·	-5	·
COc1ccc([N+](=O)[O-])cc1NC(=O)C(C)OC(=O)C1CC(=O)N(Cc2ccco2)C1 (stereo unspecified)	3	95*	1	0	0
C[C@@H]1CN([C@H](C)CO)C(=O)c2cc(NS(=O)(=O)c3ccc(F)cc3)ccc2O[C@H]1CN(C)Cc1ccc(-c2ccccc2)cc1	11	30*	-1	2	0
N#Cc1ccc(-c2nc3ccc(Cl)cn3c2Cc2cccc(F)c2)cc1	11	-4	-3	5	1
CC(=O)N1C[C@H]2CON(C)[C@H]2C[C@H]1c1cccc(N2CCOCC2)c1	-5	13	108*	-10	0
CCN(CC)C(=O)c1[nH]cnc1C(=O)N[C@@H](CCCCNC(=O)OC(C)(C)C)C(=O)OC(C)(C)C	-3	2	0	1	0
C=CCSc1nccc(=O)[nH]1	-2	-7	0	·	·
COc1cc2c(cc1OC)C(C)N(C(=O)c1ccc(C)o1)CC2 (stereo unspecified)	22*	13	3	-5	0
CCOC(=O)N1CCC(NS(=O)(=O)c2ccc(C#N)cc2)CC1	·	47*	·	-4	0
COc1ccccc1Nc1ccc2c(O)cc(S(=O)(=O)O)cc2c1	·	?	38*	-1	0
O=C(Nc1ccc(F)cc1)N1CCCCN2[C@H](CO)[C@@H](c3ccc(C4=CCCCC4)cc3)[C@H]2C1	2	29*	-5	-1	0
CC(C)C(OC(=O)c1nsc(Cl)c1Cl)C(=O)NCc1ccccc1 (stereo unspecified)	-3	0	0	3	32*
COc1ccc(C2=Nn3c(nnc3-c3ccccc3Cl)SC2)cc1OCC1CC1	·	32*	·	-4	0
COc1cccc(/C=C(/C#N)c2nc3ccccc3[nH]2)c1OC(C)C(=O)O (stereo unspecified)	1	1	2	·	0
Cc1cc2cc(CNC(=O)c3ccc(S(=O)(=O)N4CCCC4)cc3)ccc2n1C	-8	11	4	6	?
Cc1ccnc(NC(NC(=O)C(C)C)(C(F)(F)F)C(F)(F)F)c1	-1	20	6	·	136*
O=S(=O)(O)c1cc(O)c(N=Nc2ccc(O)cc2O)c2ccccc12	31*	1	17	-5	65*
CCOC(=O)N1CCN(C(=O)c2ccc(N(Cc3ccccc3)S(C)(=O)=O)cc2)CC1	·	·	·	-3	·
